Consider 31 compounds from ChEMBL document CHEMBL1255505, “Synthesis of new series of quinoxaline based MAO-inhibitors and docking studies” (Eur J Med Chem, 2010).

Each structure is given as a SMILES string.

A short description of assay [1]: Selectivity index ratio of IC50 for MAOB to IC50 for MAOA. Summed up:
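Bovine brain mitochondria (6 mg/ml) in 0.25 M phosphate buffer, pH 7.4, with 0.1 mM isoform-specific substrate. Compound in propylene glycol at 0.5 nM–0.1 M; 60 min at 37 °C, perchloric acid stop, fluorimetric read. Six samples in duplicate; ratio of the MAO-B and MAO-A IC50s.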

The target in assay [2] is Amine oxidase [flavin-containing] B (Bos taurus) (UniProt P56560).
A short description of assay [3]: Inhibition of MAOA by spectrofluorimetry.

Amine oxidase [flavin-containing] B (Bos taurus), sequence (P56560 whole entry, looked up): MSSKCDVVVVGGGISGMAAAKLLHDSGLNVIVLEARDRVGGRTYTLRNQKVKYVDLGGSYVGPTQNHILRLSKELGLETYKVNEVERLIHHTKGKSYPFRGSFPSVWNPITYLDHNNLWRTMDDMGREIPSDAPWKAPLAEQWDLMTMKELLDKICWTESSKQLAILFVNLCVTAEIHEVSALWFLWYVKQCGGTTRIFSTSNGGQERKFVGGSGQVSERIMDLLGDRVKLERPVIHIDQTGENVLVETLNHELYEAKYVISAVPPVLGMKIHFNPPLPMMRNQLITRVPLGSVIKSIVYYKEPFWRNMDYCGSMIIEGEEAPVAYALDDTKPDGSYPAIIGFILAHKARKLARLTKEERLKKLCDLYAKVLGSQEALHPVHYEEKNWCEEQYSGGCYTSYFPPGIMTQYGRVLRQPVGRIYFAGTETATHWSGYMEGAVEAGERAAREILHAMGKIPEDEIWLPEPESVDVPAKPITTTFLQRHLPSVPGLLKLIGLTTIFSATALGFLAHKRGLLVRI

With `COc1ccccc1/C=N/Nc1nc2ccccc2nc1Cc1ccccc1`, the Ratio IC50 in assay [1] turned out to be 9510. In addition, the IC50 was found to be 790 µM in assay [2] and 0.083 µM in assay [3].

Turning to `COc1ccc(/C(C)=N/Nc2nc3ccccc3nc2Cc2ccccc2)cc1`, the Ratio IC50 in assay [1] amounted to 3140. Also, the figures for the half-inhibitory concentration (IC50) in assay [2] and in assay [3] were 280 µM and 0.089 µM, respectively.

The compound `COc1ccc(-c2nnc3c(C(=O)c4ccccc4)nc4ccccc4n23)cc1` had an IC50 in assay [2] of 85 µM.

For `O=C(c1ccccc1)c1nc2ccccc2n2cnnc12`, in assay [1], the Ratio IC50 came out at 1250. Also, the figures for the 50% inhibitory concentration (IC50) in assay [2] and in assay [3] were 940 µM and 0.75 µM, respectively.

On to `CN(C)c1ccc(-c2nnc3c(C(=O)c4ccccc4)nc4ccccc4n23)cc1`, for which the Ratio IC50 in assay [1] amounted to 2.7e+06. The half-maximal inhibitory concentration (IC50) in assay [2] turned out to be 7300 µM; in assay [3], 0.0027 µM.

For the compound `C/C(=N\Nc1nc2ccccc2nc1Cc1ccccc1)c1cccs1`, the Ratio IC50 in assay [1] came to 13300. For the same compound, the figures for the IC50 in assay [2] and in assay [3] were 850 µM and 0.064 µM, respectively.

Turning to `O=C(c1ccccc1)c1nc2ccccc2n2c(-c3ccccc3Cl)nnc12`, in assay [1], the Ratio IC50 was determined as 4310. Moreover, the results for the IC50 in assay [2] and in assay [3] were 380 µM and 0.088 µM, respectively.

Consider `c1ccc(Cc2nc3ccccc3n3cnnc23)cc1`, for which, in assay [1], the Ratio IC50 is 1090. For the same compound, the IC50 in assay [2] worked out at 95 µM; in assay [3], 0.087 µM.

In the case of `C(=N\Nc1nc2ccccc2nc1Cc1ccccc1)/c1ccccc1`, the Ratio IC50 in assay [1] was found to be 3950. The IC50 in assay [2] stood at 320 µM; in assay [3], 0.081 µM.

Regarding `COc1ccc(/C=N/Nc2nc3ccccc3nc2Cc2ccccc2)cc1OC`, the Ratio IC50 in assay [1] is 8210. Also, the 50% inhibitory concentration (IC50) in assay [2] turned out to be 460 µM; in assay [3] it was 0.056 µM.

As for `Clc1ccccc1/C=N/Nc1nc2ccccc2nc1Cc1ccccc1`, the Ratio IC50 in assay [1] is 15000. Besides, the IC50 came out at 87 µM in assay [2] and 0.0058 µM in assay [3].

For the compound `COc1ccc(/C=N/Nc2nc3ccccc3nc2Cc2ccccc2)cc1`, the 50% inhibitory concentration (IC50) in assay [2] turned out to be 79 µM.

As for `COc1cc(/C(C)=N/Nc2nc3ccccc3nc2Cc2ccccc2)cc(OC)c1OC`, the Ratio IC50 in assay [1] was determined as 8960. Also, the results for the IC50 in assay [2] and in assay [3] were 260 µM and 0.029 µM, respectively.

Regarding `CN(C)c1ccc(/C=N/Nc2nc3ccccc3nc2Cc2ccccc2)cc1`, the Ratio IC50 in assay [1] is 10600. The IC50 in assay [2] came out at 880 µM; in assay [3] it was 0.083 µM.

On to `CN(C)c1ccc(-c2nnc3c(C(=O)c4ccccc4)nc4ccccc4n23)cc1Br`, for which the midpoint of inhibition in assay [2], the IC50, lay at 73 µM.

As to `COc1ccc(-c2nnc3c(C(=O)c4ccccc4)nc4ccccc4n23)cc1OC`, the Ratio IC50 in assay [1] was found to be 12600. Moreover, the half-maximal inhibitory concentration (IC50) in assay [2] stood at 86 µM; in assay [3], 0.0068 µM.

For the compound `O=C(c1ccccc1)c1nc2ccccc2n2c(-c3ccccc3)nnc12`, the Ratio IC50 in assay [1] is 88800. Also, the half-maximal inhibitory concentration (IC50) was found to be 240 µM in assay [2] and 0.0027 µM in assay [3].

Consider `O=C(c1ccccc1)c1nc2ccccc2n2c(-c3ccc([N+](=O)[O-])cc3)nnc12`, for which, in assay [1], the Ratio IC50 was 10400. In addition, the 50% inhibitory concentration (IC50) in assay [2] came to 230 µM; in assay [3] it was 0.022 µM.

Take `Clc1ccccc1-c1nnc2c(Cc3ccccc3)nc3ccccc3n12`: the Ratio IC50 in assay [1] stood at 11800. Also, the values for the IC50 in assay [2] and in assay [3] were 72 µM and 0.0061 µM, respectively.

Consider `C/C(=N\Nc1nc2ccccc2nc1Cc1ccccc1)c1ccc(N)cc1`, for which, in assay [1], the Ratio IC50 was 87700. Also, the IC50 in assay [2] is 860 µM; in assay [3], 0.0098 µM.

For `c1ccc(Cc2nc3ccccc3n3c(-c4ccccc4)nnc23)cc1`, the Ratio IC50 in assay [1] is 12000. The results for the half-inhibitory concentration (IC50) in assay [2] and in assay [3] were 980 µM and 0.082 µM, respectively.

`C/C(=N\Nc1nc2ccccc2nc1Cc1ccccc1)c1ccccn1`: the Ratio IC50 in assay [1] came out at 10800. Also, the IC50 in assay [2] was found to be 980 µM; in assay [3] it was 0.091 µM.

In assay [2], `Cc1ccsc1/C=N/Nc1nc2ccccc2nc1Cc1ccccc1` showed an IC50 of 860 µM.

Consider `C/C(=N\Nc1nc2ccccc2nc1Cc1ccccc1)c1ccc(O)cc1`, for which the Ratio IC50 in assay [1] turned out to be 3e+06. In addition, the values for the half-maximal inhibitory concentration (IC50) in assay [2] and in assay [3] were 8400 µM and 0.0028 µM, respectively.

With `C/C(=N\Nc1nc2ccccc2nc1Cc1ccccc1)c1ccc(C)cc1`, the Ratio IC50 in assay [1] stood at 8600. In addition, the IC50 in assay [2] stood at 740 µM; in assay [3], 0.086 µM.

Take `Clc1ccc(/C=N/Nc2nc3ccccc3nc2Cc2ccccc2)cc1`: the Ratio IC50 in assay [1] was determined as 1100. The results for the 50% inhibitory concentration (IC50) in assay [2] and in assay [3] were 84 µM and 0.076 µM, respectively.

`Oc1ccc(/C=N/Nc2nc3ccccc3nc2Cc2ccccc2)cc1`: the Ratio IC50 in assay [1] is 2.32e+06. The half-maximal inhibitory concentration (IC50) worked out at 7900 µM in assay [2] and 0.0034 µM in assay [3].

Turning to `C=NNc1nc2ccccc2nc1Cc1ccccc1`, the Ratio IC50 in assay [1] was 10400. Also, the 50% inhibitory concentration (IC50) in assay [2] was found to be 950 µM; in assay [3] it was 0.086 µM.

The compound `C/C(=N\Nc1nc2ccccc2nc1Cc1ccccc1)c1ccc([N+](=O)[O-])cc1` gave a 50% inhibitory concentration (IC50) in assay [2] of 89 µM.

Consider `C(=N\Nc1nc2ccccc2nc1Cc1ccccc1)/c1ccc2c(c1)OCO2`, for which half-maximal inhibition in assay [2] (IC50) required 87 µM.

Consider `C/C(=N\Nc1nc2ccccc2nc1Cc1ccccc1)c1ccccc1`, for which the Ratio IC50 in assay [1] was found to be 12400. The half-inhibitory concentration (IC50) worked out at 980 µM in assay [2] and 0.079 µM in assay [3].

As a reminder, the IC50 is the concentration at which inhibition is half-maximal. Read a low IC50 as greater potency in that assay.
